For 4 molecules, Control, IC50 and EC50 results are on record in ChEMBL document CHEMBL1128698, “5-Arylthio-substituted 2-amino-4-oxo-6-methylpyrrolo[2,3-d]pyrimidine antifolates as thymidylate synthase inhibitors and antitumor agents” (J Med Chem, 1995).

As usually defined, the IC50 is the concentration at which inhibition is half-maximal. One may read the EC50 as the concentration that produces a half-maximal response.

Test [1] relates to FaDu. Nature of the test: Protection by 50 uM against the Growth inhibition against Human squamous cell line(Fadu). Format: functional. Further details: scale not given: the % may be the effect or the level left.
The target in test [2] is T1, Thymidylate synthase (Lactobacillus casei, UniProt P00469).
T1 sequence (P00469 whole entry): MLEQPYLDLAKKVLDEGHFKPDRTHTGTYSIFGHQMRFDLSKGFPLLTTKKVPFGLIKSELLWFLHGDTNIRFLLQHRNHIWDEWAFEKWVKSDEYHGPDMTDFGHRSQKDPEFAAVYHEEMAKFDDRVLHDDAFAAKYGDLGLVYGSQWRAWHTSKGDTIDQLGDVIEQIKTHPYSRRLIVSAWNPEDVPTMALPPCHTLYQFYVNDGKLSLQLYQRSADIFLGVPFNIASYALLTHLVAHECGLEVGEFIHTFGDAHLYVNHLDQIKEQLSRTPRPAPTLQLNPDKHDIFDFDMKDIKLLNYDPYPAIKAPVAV
Nature of the test: Inhibitory activity against thymidylate Synthase from Lactobacillus casei. Further details: species or system Lacticaseibacillus casei.

For test [3], the system named is CCRF-CEM. Nature of the test: Growth inhibition against Human leukemic cell line(CCRF-CEM). Type of test: functional, cell-based. The method, boiled down: (§1)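 Continuous drug exposure growth assay. CCRF-CEM and its MTX-resistant subline R30dm (1% of parental FPGS activity) cultured as previously reported; A253 and FaDu squamous carcinoma monolayers subcultured in RPMI 1640/10% fetal calf serum. EC50 read visually from plots of percent control growth against log drug concentration. Averages ± range for n = 2, ± SD for n ≥ 3.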

In test [4] the test system is FaDu. The test is described as follows: Protection by 10 uM LV against the growth inhibition against Human squamous cell line(Fadu). Format: functional. Further details: scale not given: the % may be the effect or the level left.
The subject of test [5] is FaDu. The test is described as follows: Protection by 50 uM+40 uM against Growth inhibition against Human squamous cell line(Fadu), in the presence of 50 uM hypoxanthine +40 uM thymidine. Set-up: scale not given: the % may be the effect or the level left. Type of test: functional.
In test [6] the test system is FaDu. The test is described as follows: Growth inhibition against Human squamous cell line(Fadu). Format: functional, cell-based. The method, boiled down: as §1
Test [7] deals with Dihydrofolate reductase (Lactobacillus casei, UniProt P00381). Nature of the test: Inhibitory activity against dihydro folate reductase from Lactobacillus casei. Set-up: species or system Lacticaseibacillus casei.
Test [8] deals with CCRF-CEM. Nature of the test: Growth inhibition against Human leukemic cell line (Methotrexate resistant CCRF-CEM). Format: functional, cell-based. The method, boiled down:
as §1

Test [9] deals with T2, Dihydrofolate reductase (Homo sapiens, UniProt P00374).
T2 sequence (P00374 whole entry): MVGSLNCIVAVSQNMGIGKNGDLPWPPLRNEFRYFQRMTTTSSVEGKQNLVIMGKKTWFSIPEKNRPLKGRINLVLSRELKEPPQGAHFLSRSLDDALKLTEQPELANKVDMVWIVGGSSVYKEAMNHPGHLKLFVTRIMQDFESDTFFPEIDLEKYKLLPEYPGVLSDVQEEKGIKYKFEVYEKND
Nature of the test: Inhibitory activity against dihydro folate reductase from human recombinant sources.

Test [10] deals with FaDu. The test is described as follows: Protection against the growth inhibition against Human squamous cell line(Fadu). Format: functional. Further details: scale not given: the % may be the effect or the level left.
Test [11] deals with FaDu. Nature of the test: Protection by 40 uM against the Growth inhibition against Human squamous cell line(Fadu), in the presence of 40 uM thymidine. Type of test: functional. Further details: scale not given: the % may be the effect or the level left.
A further test concerns A253 cell line. The test is described as follows: Growth inhibition against Human squamous cell line(A 253). Type of test: functional, cell-based. The procedure, abridged: as §1
In test [12] the target is T2, Dihydrofolate reductase. The test is described as follows: Inhibitory activity against dihydro folate reductase from human CCRF-CEM leukemic cell line.
For test [13], the system named is CCRF-CEM. Nature of the test: Growth inhibition against Human leukemic cell line(CCRF-CEM) during continuous exposure.
Test [14] concerns the target Thymidylate synthase (Homo sapiens, UniProt P04818). Nature of the test: Inhibitory activity against thymidylate Synthase from human recombinant sources.

SMILES strings stand for the structures. Bounds are passed on as bounds.

Dihydrofolate reductase (Lactobacillus casei, UniProt P00381), sequence (P00381 whole entry): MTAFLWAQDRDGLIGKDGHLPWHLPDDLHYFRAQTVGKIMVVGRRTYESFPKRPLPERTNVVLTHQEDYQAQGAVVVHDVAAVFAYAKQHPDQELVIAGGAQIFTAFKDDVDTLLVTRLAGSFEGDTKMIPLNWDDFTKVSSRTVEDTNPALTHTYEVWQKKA
Thymidylate synthase (Homo sapiens, UniProt P04818), sequence (P04818 whole entry): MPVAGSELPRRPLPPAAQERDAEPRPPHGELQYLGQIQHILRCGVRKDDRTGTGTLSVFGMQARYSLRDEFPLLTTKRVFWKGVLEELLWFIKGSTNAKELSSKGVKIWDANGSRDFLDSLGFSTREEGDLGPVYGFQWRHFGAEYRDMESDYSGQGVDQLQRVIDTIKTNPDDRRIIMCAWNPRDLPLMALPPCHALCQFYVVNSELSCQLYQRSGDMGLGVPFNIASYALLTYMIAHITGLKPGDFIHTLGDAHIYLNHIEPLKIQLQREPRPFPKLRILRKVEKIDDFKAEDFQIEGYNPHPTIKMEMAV

Consider `CC1=C(Sc2ccc(C(=O)NC(CCC(=O)O)C(=O)O)cc2)C2C(=O)NC(N)=NC2N1` (centres undefined), for which the Control was determined as 4% in the test on FaDu [1]; 7% in the test on FaDu [4]; 78% in the test with FaDu [5]; 5% in the test on FaDu [10]; 83% in the test on FaDu [11]. Besides, the IC50 was 21 nM against Thymidylate synthase [2], 2200 nM against Dihydrofolate reductase [7], 2200 nM on Dihydrofolate reductase [9] and 124 nM at Dihydrofolate reductase [12]. Besides, the EC50 in the test with CCRF-CEM [3] turned out to be 450 nM; in the test with FaDu [6], 530 nM; with CCRF-CEM [8] it was 810 nM; in the test with A253 cell line, 3000 nM.
`C#CCN(Cc1ccc2[nH]c(N)nc(=O)c2c1)c1ccc(C(=O)NC(CCC(=O)O)C(=O)O)cc1` (centres undefined) gave an EC50 with CCRF-CEM [13] of 720 nM.
Regarding `CN(Cc1cnc2nc(N)nc(N)c2n1)c1ccc(C(=O)N[C@@H](CCC(=O)O)C(=O)O)cc1` [METHOTREXATE], the Control with FaDu [1] came out at 18%; in the test with FaDu [4] it was 114%; in the test on FaDu [5], 95%; in the test on FaDu [10] it was 2%; with FaDu [11] it was 11%. In addition, the EC50 in the test with A253 cell line came to 13 nM.
As to `CC1=C(Sc2ccncc2)C2C(=O)NC(N)=NC2N1` (centres undefined), the IC50 is 100000 nM at Thymidylate synthase [2], 340 nM on Thymidylate synthase [14], > 69000 nM against Dihydrofolate reductase [7] and > 69000 nM on Dihydrofolate reductase [9].
